Source: PubChem BioAssay (several laboratories)
Shown are actives, neighbours in structure and some others; about 3.4% of the full set was active somewhere.
TMEM16A act: TMEM16A chloride channel activators or potentiators, primary screen, cell-based, HTS. actives 0.3% (n = 340,000). Anoctamin-1 (Mus musculus), Q8BHY3. HEK293 TMEM16A/YFP-H148Q/I152L, iodide quench fluorescence; stronger effect = lower value. B-score at 10 µM;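 active means fluorescence-ratio B-score plate-corrected deviation score at least 3 library SD below zero, with starting fluorescence score within 5 deviations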;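 further: channel opened by trigger with iodide after compound preincubation; score built on the fluorescence ratio of max minus min over baseline; more negative score means more quench and so TMEM16A activation or potentiation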
HTR2A ag: mouse Htr2a agonists via beta-arrestin recruitment, primary screen, cell-based, luminescence. 5-hydroxytryptamine receptor 2A (Mus musculus), P35363. CHO-K1 mHTR2A beta-arrestin complementation; percent of 30 µM serotonin response. actives 0.66% (n = 360,000). AID 624169, 2012. activation, % at 7.6 µM;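 active means activation above a run cutoff, the mean activation of all tested compounds plus 3 SD, cut at about 14% in these data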;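 further: 0% = plate median of compound wells and 100% = 30 µM serotonin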
TMEM16A inh: TMEM16A chloride channel inhibitors, primary screen, cell-based, HTS. HEK293 TMEM16A/YFP iodide influx fluorescence, ionomycin. actives 1.2% (n = 310,000). Anoctamin-1 (Mus musculus), Q8BHY3. normalized B-score (activity score, 25-100; higher = stronger inhibition) at 10 µM. AID 588511, 2011;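 active means ratio plate-corrected score three or more library SD toward inhibition, starting fluorescence score within five deviations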;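 further: score derived from kinetic fluorescence span divided by baseline fluorescence per well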
MC4R antagonist: MC4R antagonists of cAMP signaling, primary screen, cell-based, TR-FRET, antagonist arm of biased-ligand search. AID 540295, 2011. MC4R-expressing cells, MTII-stimulated cAMP, LANCE TR-FRET. Melanocortin receptor 4 (Homo sapiens), P32245. actives 0.48% (n = 360,000). inhibition, % at 6.5 µM;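 active means inhibition above its plate's cutoff, the mean of tested wells on that plate plus 3 SD, cut at about 29% in these data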;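 further: 0% = Melanotan II alone and 100% = Melanotan II plus saturating MCL0020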
Target sequence (P32245 whole entry, looked up): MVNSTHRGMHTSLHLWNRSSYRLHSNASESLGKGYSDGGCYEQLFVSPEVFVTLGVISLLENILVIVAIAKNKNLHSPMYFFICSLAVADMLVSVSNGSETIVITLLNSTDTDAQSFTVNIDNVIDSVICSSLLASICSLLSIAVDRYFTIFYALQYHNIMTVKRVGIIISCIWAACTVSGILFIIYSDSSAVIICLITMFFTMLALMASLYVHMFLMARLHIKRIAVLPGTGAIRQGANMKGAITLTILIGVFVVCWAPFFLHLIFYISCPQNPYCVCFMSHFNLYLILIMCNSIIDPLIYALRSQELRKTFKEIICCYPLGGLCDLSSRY
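Material: human MC4R-expressing U2OS cells. Probe or stimulus: Melanotan II challenge. Dosing: 6.5 µM single dose. Times: 30-min compound, 1-h challenge, 1-h detection, room temperature. Technique: TR-FRET with Eu-cAMP and labeled anti-cAMP, 671 nm. Replication: singlicate.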
MIN6 prolif-1: inducers of MIN6 beta-cell proliferation, primary screen, ATP luminescence, uHTS; MIN6 cells proliferation, ATPlite luminescence, 48 h; cells starved in 0.2% serum; 100% = growth in 10% serum; proliferation, % at 10 µM; actives 0.29% (n = 330,000);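 active means compounds whose signal lies at least 3.5 SD above the mean of all wells on their plate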;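 further: 0% = DMSO-treated cells in low-serum medium and 100% = 10% serum control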
MC4R ag barr: MC4R agonists recruiting beta-arrestin, primary screen, cell-based, luminescence, agonist arm of biased-ligand search; Melanocortin receptor 4 (Homo sapiens), P32245; actives 0.98% (n = 360,000); U2OS MC4R beta-arrestin complementation; percent of melanotan II response, DMSO zero; activation, % at 8.9 µM;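 active means activation above a per-plate cutoff, the mean activation of sample wells on that plate plus 3 SD, cut at about 8% in these data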
MIN6 prolif-2: inducers of beta-cell proliferation in MIN6, confirmation, MIN6 cells, mouse | shares compounds with MIN6 prolif-1 | ATPlite luminescence, 48 h; cells kept in 0.2% serum; scaled between 0.2% and 10% serum | 920 tested, under 10 active | proliferation increase, % at 50 µM;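 active means proliferation increase above 40% at any of the four tested concentrations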
MC4R barr conf: MC4R beta-arrestin agonists, retest, confirmation, cell-based, luminescence, U2OS; U2OS MC4R beta-arrestin recruitment; scaled DMSO 0%, Melanotan II 100%; shares compounds with MC4R ag barr; activation, % at 8.9 µM; actives 31% (n = 2,400);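 active means mean activation across replicates above the hit cutoff set in the earlier primary screen, cut at about 8% in these data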
MOR-DOR barr ag: agonists of MOR-DOR heterodimerization, counter-screen for MC4R biased agonist project, cell-based, luminescence | shares compounds with MC4R ag barr | U2OS PathHunter beta-arrestin, beta-gal luminescence; percent of deltorphin B response, DMSO zero | activation, % at 9.2 µM | actives 5.8% (n = 2,400) | AID 602194, 2012;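 active means mean activation across replicates exceeds the hit threshold derived in the earlier primary screen, cut at about 18% in these data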;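 further: 100% = deltorphin B at 0.9 µM final and 0% = DMSO alone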
HTR2A ag conf: mouse HTR2A agonists, beta-arrestin recruitment, confirmation, cell-based, luminescence, CHO-K1 PathHunter, triplicate. shares compounds with HTR2A ag. activation, % at 7.6 µM. actives 19% (n = 2,300). DMSO 0%, 30 µM serotonin 100%;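 active means mean activation across triplicates above the hit threshold derived in the original primary screen, cut at about 15% in these data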
The depositor's hits bear a star; i = inactive; x = not tested or not shown.

SMILES	TMEM16A act	HTR2A ag	TMEM16A inh	MC4R antagonist	MIN6 prolif-1	MC4R ag barr	MIN6 prolif-2	others
CC(=O)N1CCN(CC(O)Cn2c3ccccc3c3ccccc32)CC1 (centres undefined)	i	3	i	-1	6.6*	-1	-6
CCCCNC(=O)c1onc(CSc2ccccc2)c1C(=O)O	i	4	i	0	-1	0	x
CNC(=O)c1ccccc1NC(=O)c1cccc(S(=O)(=O)N2CCCCC2)c1	i	7	i	4	7.6*	1	-4
Cc1cccn2c(=O)c3cc(C(=O)NCCc4ccccc4)sc3nc12	i	-4	i	0	7.4*	18*	0	MC4R barr conf=13*;MOR-DOR barr ag=3
Cc1noc(C)c1COc1ccccc1C(=O)Nc1cccc(S(=O)(=O)N(C)C)c1	i	-1	i	16	14*	0	-2
CNC(=S)N(CCc1c(C)[nH]c2ccc(C)cc12)Cc1cccnc1	i	2	i	5	13*	0	-4
CCOC(=O)C1CCCN(S(=O)(=O)c2ccc3c(c2)CC(C)N3C(=O)C2CC2)C1 (centres undefined)	i	-2	i	6	-3	-2	x
CC(C)CNC(=O)C(=O)NCC1OCCN1S(=O)(=O)c1cccs1 (centres undefined)	i	-6	i	6	2	-2	x
COC(=O)CSC1=C(C#N)C(c2ccc(C(C)C)cc2)CC(=O)N1 (centres undefined)	i	3	i	15	0	0	x
COc1ccccc1CNc1cccc(C)n1	x	-2	x	0	x	-1	x
CCC(C)Nc1nc(N)c([N+](=O)[O-])c(NCc2ccccc2)n1 (centres undefined)	i	2	i	-11	6.2*	0	-6
O=C(COC(=O)Cc1ccccc1F)Nc1ccc2[nH]c(=O)[nH]c2c1	i	-1	i	9	3	-5	x
O=C(CCCN1C(=O)/C(=C\c2ccccc2)SC1=S)Nc1ccc(C(=O)O)cc1	i	-4	i	8	0	0	x
COc1ccccc1N1CCN(C(=O)CN(C)S(=O)(=O)c2ccc3c(c2)c(=O)n(C)c(=O)n3C)CC1	i	-2	i	4	6.9*	-3	-1
O=C(c1ccc(-n2ccnc2)cc1)N1CCCC(CO)(Cc2cccc(Cl)c2)C1 (centres undefined)	i	-5	i	7	16*	-4	-1
CNc1cncc(-c2cccc(C(=O)NC3CC3)c2)n1	x	4	x	-2	x	0	x
COc1cc(C=Nc2cccc([N+](=O)[O-])c2C)ccc1OC(C)=O	i	-1	i	-2	6.4*	-2	0
Cc1c(C(=O)NCc2ccc3c(c2)OCCO3)sc(=O)n1Cc1cccc(C(F)(F)F)c1	x	-3	x	11	x	0	x
Cc1cnc(C2OCCO2)c2cccc([N+](=O)[O-])c12	x	5	x	-7	x	0	x
CC(C)[C@H](NC(=O)c1ccco1)C(=O)OCC(=O)Nc1ccc(Cl)c(S(=O)(=O)N(C)C)c1	i	13	i	21	-2	-1	x
CCOc1ccc(C(=O)NCC(=O)OCCCC(=O)c2ccc(F)cc2)cc1OCC	i	4	x	11	14*	0	-2
O=c1cc(CSc2nc(NCc3ccc(Cl)cc3)c3ccccc3n2)nc2ccc(Cl)cn12	i	11	x	6	x	-3	x
CN1CCN(P(=O)(c2ccccc2)c2nc3ccccc3s2)CC1 (centres undefined)	i	-5	i	4	5.9*	-2	0
O=c1cc(-c2ccc(O)cc2)oc2cc(O)c(C3OC(CO)C(O)C(O)C3O)c(O)c12 (centres undefined)	i	-1	i	5	9.0*	0	-1
CCOc1ccccc1NC(=O)CN1C(=O)NC(Cc2c[nH]c3ccccc23)C1=O (centres undefined)	i	-3	x	0	-1	0	x
SMILES	TMEM16A act	HTR2A ag	TMEM16A inh	MC4R antagonist	MIN6 prolif-1	MC4R ag barr	MIN6 prolif-2	others
O=C1NC(c2ccc(Cl)cc2)Oc2ccccc21 (centres undefined)	i	1	i	22	-2	0	x
Cc1cc[n+](CC[n+]2ccc(C)cc2)cc1	i	5	i	12	-1	1	x
Cc1ccc(SC(C)C(=O)Nc2c(C)n(C)n(-c3ccccc3)c2=O)cc1 (centres undefined)	i	1	i	5	0	-1	x
COC(=O)C1=C(Cn2cnc3ccccc32)NC(=O)NC1c1cc(C)ccc1C (centres undefined)	i	73*	i	1	5.4*	2	-6	HTR2A ag conf=46*
O=C1NC(=S)S/C1=C\c1cccc([N+](=O)[O-])c1	i	3	x	15	x	-3	x
COC(=O)c1ccccc1NC(=O)c1cc(-c2ccc(C)cc2)on1	i	8	i	5	8.3*	2	0
CCc1onc(C)c1C(=O)O	i	0	i	13	7.5*	3	-3
COc1ccc(C(CNC(=O)CN(C)S(=O)(=O)c2ccc(C)cc2)N2CCCC2)cc1 (centres undefined)	i	-9	x	3	-3	0	x
